# In the EternaBench riboswitch data:
# Columns and labels:
# MS2 coat protein [1] = assay: apparent Kd, MS2 coat protein; higher = weaker binding; RNA-MaP array
# In short: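 In Tris-HCl pH 7.5 buffer with KCl, MgCl2, BSA, DTT, tRNA and Tween20, with or without input ligand, fluorescently labeled MS2 coat protein at 1.5 nM to 3 μM was incubated at room temperature with designed RNAs. The RNAs had been transcribed on an Illumina sequencing chip from sequenced DNA templates, and incubation ran 0.8–1.5 h at the lowest to 10–20 min at the highest concentrations. Apparent Kd is the median of binding-curve fits for individual clusters. Designs measured on fewer than 10 clusters were excluded.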
# MS2 coat protein [2] = assay: apparent Kd, MS2 coat protein; higher = weaker binding; RNA-MaP array; FMN 200 µM where present
# In short: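 The titrant was SNAP-549-labelled MS2 coat protein, run from 0.7 or 1.5 nM in doubling steps to 3 µM. It was applied to designs transcribed by stalled E. coli RNA polymerase on Illumina sequencing-chip clusters, without ligand first and then with constant ligand, in 100 mM Tris-HCl pH 7.5, 80 mM KCl, 4 mM MgCl2, BSA, DTT, yeast tRNA and Tween-20. The apparent Kd is the median of filtered per-cluster binding-curve fits, with green signal normalised to red-channel RNA signal and control-cluster median Fmax.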
# [3] = designed as: OFF switch for flavin mononucleotide, no ligand
# [4] = ligand present: flavin mononucleotide, designed as: OFF switch for flavin mononucleotide
# [5] = designed as: ON switch for flavin mononucleotide, no ligand
# [6] = ligand present: flavin mononucleotide, designed as: ON switch for flavin mononucleotide
sequence,measurement,setting,value
UGUUUGGCUUCCUUUACAUGAGGAUCACCCAUGUUAUGUAAUUAGGAUAUCCAUGUGAGAUGGUUGGAGAAGGAAUGCAUGACG,apparent Kd,MS2 coat protein [1]; [3],27 nM
same,apparent Kd,MS2 coat protein [1]; [4],33 nM
AAAACUAAAGUCAGGAUAUAACGAAUCGAAGAUAGAUAGAAGGGACAUGAGGAUCACCCAUGUGAGGAAGACAA,apparent Kd,MS2 coat protein [1]; [3],13.1 nM
same,apparent Kd,MS2 coat protein [1]; [4],11.1 nM
UGGACGCAACGAGCACGAGGUCGGCAGCUACGAGGACCGGUACGGCCGCCACUCGAGUUACGACAUGAGGAUCACCCAUGUAAGG,apparent Kd,"MS2 coat protein [1]; designed as: OFF switch for tryptophan, no ligand",41.6 nM
same,apparent Kd,"MS2 coat protein [1]; ligand present: tryptophan, designed as: OFF switch for tryptophan",178 nM
AUCAAUCUAGGAUAUACAUGAGGAUCACCCAUGUCUUCAACCAAGGGCUCCACGACCUGUAGAAGGAGACAAAA,apparent Kd,MS2 coat protein [1]; [3],27 nM
same,apparent Kd,MS2 coat protein [1]; [4],22 nM
UGUCAGGUCCAUAACAUGAGGAUCACCCAUGUAAGGCAUGAGCAGGAUAUCAAAAGUCGUAAGACAGAGAAGGGCUAAAUGACC,apparent Kd,MS2 coat protein [1]; [3],7 nM
same,apparent Kd,MS2 coat protein [1]; [4],7.51 nM
AGUAACGGAACAUGAGGAUCACCCAUGUCAAAAGAUAAGACAAAGGAUAUCAGAUAAAGACCAAAUGAGAAGGUUGGAAGACAA,apparent Kd,MS2 coat protein [1]; [5],43 nM
same,apparent Kd,MS2 coat protein [1]; [6],31.4 nM
GAUAUGGUGGCUCAGGAUAUGCAAGGCUUAACAUGAGGAUCACCCAUGUUAUUUAAUGUGCAAGCGCAGAAGGGAGCUUGGCAAAA,apparent Kd,MS2 coat protein [1]; [5],9.39 nM
same,apparent Kd,MS2 coat protein [1]; [6],5.53 nM
AAUUUUAUGAAAGGAUAUGUGUGCUGGUCCAUCACAGAAGGUUCAAGGAGAUGGAUAUAACGACAUGAGGAUCACCCAUGUGCU,apparent Kd,MS2 coat protein [1]; [5],32 nM
same,apparent Kd,MS2 coat protein [1]; [6],22.1 nM
AAAAGAAGCUGAGGAUAUUGGUUAACAUGAGGAUCACCCAUGUCGUUGGUGGAAAACACCUGACGCAAGAAGGCAGACACUUAU,apparent Kd,MS2 coat protein [1]; [5],15.7 nM
same,apparent Kd,MS2 coat protein [1]; [6],7.81 nM
UUGAUCGCUCAGAAGGACGCGCAGGACCAAGCCGUAGGAUAUGACGAAUGCUAACGGAGUCCACAUGAGGAUCACCCAUGUGCA,apparent Kd,MS2 coat protein [1]; [5],65.2 nM
same,apparent Kd,MS2 coat protein [1]; [6],18.9 nM
GUCUUGUAAGGAUAUGAUCAGUAGGAAAGAUGGCAGCAUCAUCAGAAGGUACAUGAGGAUCACCCAUGUUGUGA,apparent Kd,MS2 coat protein [1]; [3],17 nM
same,apparent Kd,MS2 coat protein [1]; [4],22.9 nM
AUGGUACAUGAGGAUCACCCAUGUCAGGAUAUCGGCUGUGACGUGAAAAGAGUGUUGGCGAGAAGGGACUGCAA,apparent Kd,MS2 coat protein [2]; [3],39.7 nM
same,apparent Kd,MS2 coat protein [2]; [4],45.6 nM
AAAUAAAGGAUUAAGGAUAUAUCACAUGAAACAUGAGGAUCACCCAUGUAAUAAUAUAAAGGGUGAUAGAAGGUAGUUUAUAAAUA,apparent Kd,MS2 coat protein [2]; [5],415 nM
same,apparent Kd,MS2 coat protein [2]; [6],440 nM
GGAUUAAUAGCCCACAUGAGGAUCACCCAUGUAGUAUUUUACAAGGAUAUGGUGGGACUUCGUGGCCAGAAGGUGUAAAGGAUC,apparent Kd,MS2 coat protein [2]; [5],451 nM
same,apparent Kd,MS2 coat protein [2]; [6],397 nM
UUCAGCGAUCAAGGAUAUCUAUAAACAUGCGGACAUGAGGAUCACCCAUGUUGAUCACCCAUGUGGGAGAAGGUGAACAUGAGG,apparent Kd,MS2 coat protein [2]; [5],174 nM
same,apparent Kd,MS2 coat protein [2]; [6],72.9 nM
UGGUACUAGGGAGGAUAUGGGAAGAUACAUGAGGAUCACCCAUGUUUAAGAAUGCCGAGAGGCAACGAGAAGGCCCUAGUACCU,apparent Kd,MS2 coat protein [2]; [5],793 nM
same,apparent Kd,MS2 coat protein [2]; [6],132 nM
GAGCGAAAGCUCAAUGUCGAUAGCAGAAGGGCAUGAAAACAUGAAAACACAUGAGGAUCACCCAUGUAGGAUAUGCUAUCGACU,apparent Kd,MS2 coat protein [2]; [3],10.6 nM
same,apparent Kd,MS2 coat protein [2]; [4],17.6 nM
CCAAAAGCUACAGGAUAUCCGACUCGGUUGUCAGGAGAAGGGUGGCAAGACAUGAGGAUCACCCAUGUAGGGUCAUCCUUGAAA,apparent Kd,MS2 coat protein [2]; [3],9.9 nM
same,apparent Kd,MS2 coat protein [2]; [4],22.1 nM
GGGUAACAUGAGGAUCACCCAUGUGAGGAUAUUCUAGGGAUGGAAGCUCGGCCGGCCAGGAGAAGGUACUAAAG,apparent Kd,MS2 coat protein [2]; [3],44 nM
same,apparent Kd,MS2 coat protein [2]; [4],48 nM
UAAACAUGAGGAUCACCCAUGUAAAGAUCGGUAGUAGAGAGUGAGGAUAUACUAAAUUUUAUGGAGUAGAAGGCACUGGGUUCU,apparent Kd,MS2 coat protein [2]; [5],40.1 nM
same,apparent Kd,MS2 coat protein [2]; [6],32.3 nM
AGUAGAUCAGGAUAUACAUAAAUGAUAAUUAUGUAACUUCUACAUGAGGAUCACCCAUGUAGAAGGGAUCUACA,apparent Kd,MS2 coat protein [2]; [3],12.6 nM
same,apparent Kd,MS2 coat protein [2]; [4],13.1 nM
ACUACUUAGUGAGGAUAUACAUAAUUUAUAACUGUAGAAGGCACAAACCUCAAUACAUGAGGAUCACCCAUGUUUUAUAUCUAU,apparent Kd,MS2 coat protein [2]; [3],32.7 nM
same,apparent Kd,MS2 coat protein [2]; [4],46.4 nM
UUAUGUCGCGUAGGAUAUCAUUAGAGUUGUAAUUUAAUUGUAAUUUCGAUAUGAGAAGGACGUACACAUGAGGAUCACCCAUGU,apparent Kd,MS2 coat protein [2]; [3],17.2 nM
same,apparent Kd,MS2 coat protein [2]; [4],15.3 nM
UUAGAAAUGUUAGGAUAUUAAUAUUUUUUUAGUAUGAUCUACAUGAGGAUCACCCAUGUUAAUAUUAAGAAGGAACAUUUUAUU,apparent Kd,MS2 coat protein [2]; [3],88.5 nM
same,apparent Kd,MS2 coat protein [2]; [4],64 nM
AAGGAUAGAGGAUAUACAUAGAUACAGAUUCAUGUAGUCCUACAUGAGGAUCACCCAUGUAGAAGGCUAUCCUA,apparent Kd,MS2 coat protein [2]; [3],15.6 nM
same,apparent Kd,MS2 coat protein [2]; [4],83.8 nM
UCCACUGCUGAGAAGGGAUACGUCUGGCUCGCAUCAGGAUAUCGAUACAGUGCAGCAUGAGGACAUGAGGAUCACCCAUGUGUG,apparent Kd,MS2 coat protein [2]; [5],104 nM
same,apparent Kd,MS2 coat protein [2]; [6],68.8 nM
